Active and inactive are the calls of the source. No cut-off for these calls is given here.
Tests used:
[1] = Half life in Beagle dog at 2.5 mg/kg, iv; type: ADME, organism-based, Canis lupus familiaris; set-up: dose 2.5 mg/kg, route intravenous; settings: in vivo
[2] = Volume of distribution in Beagle dog at 2.5 mg/kg, iv; type: ADME, organism-based, Canis lupus familiaris; set-up: dose 2.5 mg/kg, route intravenous; settings: in vivo, read-out: Vss
[3] = Volume of distribution in terminal phase in Beagle dog at 2.5 mg/kg, iv; type: ADME, organism-based, Canis lupus familiaris; set-up: dose 2.5 mg/kg, route intravenous; settings: in vivo, read-out: Vbeta
[4] = AUC in Beagle dog at 2.5 mg/kg, iv; type: ADME, organism-based, Canis lupus familiaris; set-up: dose 2.5 mg/kg, route intravenous; settings: plasma
Procedure, shortened: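 Single intravenous dose. Plasma drug exposure is reported as area under the curve in µg-hr/mL. It is listed in the same table as T1/2, Vss, Vβ and plasma clearance (CLp).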

[5] = Plasma clearance in Beagle dog at 2.5 mg/kg, iv; type: ADME, organism-based, Canis lupus familiaris; set-up: dose 2.5 mg/kg, route intravenous
[6] = Half life in Sprague-Dawley rat at 5 mg/kg, po; type: ADME, organism-based; set-up: dose 5 mg/kg, route oral; settings: in vivo
[7] = Cmax in Sprague-Dawley rat at 5 mg/kg, po; type: ADME, organism-based; set-up: dose 5 mg/kg, route oral; settings: in vivo
[8] = Tmax in Sprague-Dawley rat at 5 mg/kg, po; type: ADME, organism-based; set-up: dose 5 mg/kg, route oral; settings: in vivo
[9] = Oral bioavailability in cynomolgus monkey at 2.5 mg/kg, po; type: ADME, organism-based, Macaca fascicularis; settings: in vivo
[10] = Half life in Beagle dog at 2.5 mg/kg, po; type: ADME, organism-based, Canis lupus familiaris; set-up: dose 2.5 mg/kg, route oral; settings: in vivo
[11] = Cmax in Beagle dog at 2.5 mg/kg, po; type: ADME, organism-based, Canis lupus familiaris; set-up: dose 2.5 mg/kg, route oral; settings: in vivo
[12] = Tmax in Beagle dog at 2.5 mg/kg, po; type: ADME, organism-based, Canis lupus familiaris; set-up: dose 2.5 mg/kg, route oral; settings: in vivo
[13] = AUC in Beagle dog at 2.5 mg/kg, po; type: ADME, organism-based, Canis lupus familiaris; set-up: dose 2.5 mg/kg, route oral; settings: plasma
[14] = Oral bioavailability in Beagle dog at 2.5 mg/kg, po; type: ADME, organism-based, Canis lupus familiaris; settings: in vivo
[15] = Drug level in Zucker rat plasma after 4 hrs at 1 mg/kg; type: ADME, organism-based; set-up: dose 1 mg/kg; settings: read-out: Drug uptake
Procedure, shortened: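 Female ZDF rats, 10 weeks old, fasted overnight, then dosed orally with vehicle or drug. Four hours after dosing (t = 0) they had free access for 4 h to a liquid mixed meal (Ensure). Plasma was sampled for drug level, active GLP-1, insulin, glucagon and glucose.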

Canis familiaris [16] = experiment: Electrocardiographic activity in dog upto 28 ug/ml, iv; type: functional, organism-based; settings: Canis lupus familiaris
Procedure, shortened: (§1)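 Hemodynamic and electrocardiographic profile recorded in anesthetized rats or dogs given the drug intravenously, at plasma concentrations up to 28 µg/mL.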

Salmonella typhi = experiment: Mutagenicity against Salmonella typhi by miniAmes test upto 2 mg/well; type: functional, organism-based; settings: Salmonella enterica subsp. enterica serovar Typhi
Mus musculus = experiment: Clastogenicity in mouse upto 2000 mg/kg; type: functional, organism-based; set-up: dose 2000 mg/kg
Procedure, shortened: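 Murine in vivo clastogenicity test, dosed at up to 2000 mg/kg.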

[17] = AUC (0-24h) in rat; type: ADME, organism-based; set-up: time < 24 hr; settings: plasma
[18] = AUC (0-24h) in dog; type: ADME, organism-based, Canis lupus familiaris; set-up: time < 24 hr; settings: plasma
Rattus norvegicus [19] = experiment: Hemodynamic activity in rat upto 28 ug/ml, iv; type: functional, organism-based; procedure, shortened: as §1
Canis familiaris [20] = experiment: Hemodynamic activity in dog upto 28 ug/ml, iv; type: functional, organism-based; settings: Canis lupus familiaris; procedure, shortened: as §1
Rattus norvegicus [21] = experiment: Electrocardiographic activity in rat upto 28 ug/ml, iv; type: functional, organism-based; procedure, shortened: as §1
Dipeptidyl peptidase 8 = Dipeptidyl peptidase 8 (Homo sapiens, UniProt Q6V1X1)
Sequence of Dipeptidyl peptidase 8 (Q6V1X1 whole entry): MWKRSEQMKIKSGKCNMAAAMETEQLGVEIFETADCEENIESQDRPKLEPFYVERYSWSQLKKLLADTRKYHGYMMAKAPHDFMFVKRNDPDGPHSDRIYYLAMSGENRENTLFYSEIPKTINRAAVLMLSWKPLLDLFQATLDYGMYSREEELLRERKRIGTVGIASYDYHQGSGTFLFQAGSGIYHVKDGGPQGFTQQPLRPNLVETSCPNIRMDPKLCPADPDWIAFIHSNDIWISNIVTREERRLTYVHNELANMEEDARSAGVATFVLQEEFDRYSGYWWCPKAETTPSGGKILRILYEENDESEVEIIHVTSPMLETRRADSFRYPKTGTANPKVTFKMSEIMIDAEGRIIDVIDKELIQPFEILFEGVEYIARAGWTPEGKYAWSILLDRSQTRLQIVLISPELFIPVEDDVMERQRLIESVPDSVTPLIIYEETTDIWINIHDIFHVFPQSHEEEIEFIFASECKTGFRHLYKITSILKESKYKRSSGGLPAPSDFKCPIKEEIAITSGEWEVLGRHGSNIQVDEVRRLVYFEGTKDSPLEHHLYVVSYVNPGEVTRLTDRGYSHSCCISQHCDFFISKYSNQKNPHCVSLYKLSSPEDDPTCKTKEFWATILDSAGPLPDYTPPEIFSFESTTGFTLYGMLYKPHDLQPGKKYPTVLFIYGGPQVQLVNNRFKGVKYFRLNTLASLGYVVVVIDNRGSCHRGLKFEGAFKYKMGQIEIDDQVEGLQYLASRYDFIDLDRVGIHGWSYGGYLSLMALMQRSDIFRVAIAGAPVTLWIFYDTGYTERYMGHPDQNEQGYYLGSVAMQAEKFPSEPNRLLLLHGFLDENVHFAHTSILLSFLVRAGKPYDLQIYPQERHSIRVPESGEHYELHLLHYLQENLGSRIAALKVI

Dipeptidyl peptidase 9 = Dipeptidyl peptidase 9 (Homo sapiens, UniProt Q86TI2)
Sequence of Dipeptidyl peptidase 9 (Q86TI2 whole entry): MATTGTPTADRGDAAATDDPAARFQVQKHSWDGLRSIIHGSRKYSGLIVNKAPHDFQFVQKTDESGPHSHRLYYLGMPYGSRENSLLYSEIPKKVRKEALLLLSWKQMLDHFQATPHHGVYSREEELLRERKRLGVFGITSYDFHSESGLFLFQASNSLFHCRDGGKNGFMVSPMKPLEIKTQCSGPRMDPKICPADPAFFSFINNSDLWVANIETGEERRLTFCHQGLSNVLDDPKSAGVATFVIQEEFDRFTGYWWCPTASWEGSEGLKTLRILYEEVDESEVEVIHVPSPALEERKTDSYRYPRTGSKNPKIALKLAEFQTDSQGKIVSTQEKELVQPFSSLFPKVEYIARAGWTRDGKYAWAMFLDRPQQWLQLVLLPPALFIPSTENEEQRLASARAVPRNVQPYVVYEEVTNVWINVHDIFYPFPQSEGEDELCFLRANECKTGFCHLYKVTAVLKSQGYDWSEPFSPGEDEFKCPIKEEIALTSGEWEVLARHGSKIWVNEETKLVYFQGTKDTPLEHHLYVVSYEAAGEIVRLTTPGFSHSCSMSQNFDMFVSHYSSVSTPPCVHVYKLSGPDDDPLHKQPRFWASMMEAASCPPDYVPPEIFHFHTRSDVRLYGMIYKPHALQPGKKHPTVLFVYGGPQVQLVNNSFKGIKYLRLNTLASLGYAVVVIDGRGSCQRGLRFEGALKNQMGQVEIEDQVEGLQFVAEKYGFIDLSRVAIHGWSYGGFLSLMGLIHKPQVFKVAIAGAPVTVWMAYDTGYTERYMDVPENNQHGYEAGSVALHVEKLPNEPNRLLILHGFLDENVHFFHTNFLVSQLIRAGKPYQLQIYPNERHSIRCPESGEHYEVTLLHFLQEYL

Dipeptidyl peptidase 2 = Dipeptidyl peptidase 2 (Homo sapiens, UniProt Q9UHL4); experiment: Inhibition of DPP7
Prolyl endopeptidase = target: T1, Prolyl endopeptidase (Homo sapiens, UniProt P48147); experiment: Inhibition of POP
T1 sequence (P48147 whole entry): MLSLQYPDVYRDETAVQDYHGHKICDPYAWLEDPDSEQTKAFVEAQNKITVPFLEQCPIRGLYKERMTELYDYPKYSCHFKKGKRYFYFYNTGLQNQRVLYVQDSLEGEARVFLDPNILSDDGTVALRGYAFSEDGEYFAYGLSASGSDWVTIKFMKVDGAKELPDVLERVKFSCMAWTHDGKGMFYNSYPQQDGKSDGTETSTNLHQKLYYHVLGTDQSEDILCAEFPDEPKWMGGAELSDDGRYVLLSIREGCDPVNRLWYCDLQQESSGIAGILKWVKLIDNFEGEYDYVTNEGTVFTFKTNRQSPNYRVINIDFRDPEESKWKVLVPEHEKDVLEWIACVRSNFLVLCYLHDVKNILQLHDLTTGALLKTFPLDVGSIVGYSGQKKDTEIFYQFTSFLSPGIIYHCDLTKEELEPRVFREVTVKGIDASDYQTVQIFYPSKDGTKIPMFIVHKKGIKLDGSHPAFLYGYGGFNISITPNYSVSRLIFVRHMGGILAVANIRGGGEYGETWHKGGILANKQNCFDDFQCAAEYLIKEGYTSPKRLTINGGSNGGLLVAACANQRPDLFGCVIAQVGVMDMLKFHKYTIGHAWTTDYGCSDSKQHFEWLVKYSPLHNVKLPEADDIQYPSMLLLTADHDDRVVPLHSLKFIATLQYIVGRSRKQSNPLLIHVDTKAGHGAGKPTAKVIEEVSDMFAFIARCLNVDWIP

Prolyl endopeptidase FAP = target: T2, Prolyl endopeptidase FAP (Homo sapiens, UniProt Q12884); experiment: Inhibition of FAPalpha
T2 sequence (Q12884 whole entry): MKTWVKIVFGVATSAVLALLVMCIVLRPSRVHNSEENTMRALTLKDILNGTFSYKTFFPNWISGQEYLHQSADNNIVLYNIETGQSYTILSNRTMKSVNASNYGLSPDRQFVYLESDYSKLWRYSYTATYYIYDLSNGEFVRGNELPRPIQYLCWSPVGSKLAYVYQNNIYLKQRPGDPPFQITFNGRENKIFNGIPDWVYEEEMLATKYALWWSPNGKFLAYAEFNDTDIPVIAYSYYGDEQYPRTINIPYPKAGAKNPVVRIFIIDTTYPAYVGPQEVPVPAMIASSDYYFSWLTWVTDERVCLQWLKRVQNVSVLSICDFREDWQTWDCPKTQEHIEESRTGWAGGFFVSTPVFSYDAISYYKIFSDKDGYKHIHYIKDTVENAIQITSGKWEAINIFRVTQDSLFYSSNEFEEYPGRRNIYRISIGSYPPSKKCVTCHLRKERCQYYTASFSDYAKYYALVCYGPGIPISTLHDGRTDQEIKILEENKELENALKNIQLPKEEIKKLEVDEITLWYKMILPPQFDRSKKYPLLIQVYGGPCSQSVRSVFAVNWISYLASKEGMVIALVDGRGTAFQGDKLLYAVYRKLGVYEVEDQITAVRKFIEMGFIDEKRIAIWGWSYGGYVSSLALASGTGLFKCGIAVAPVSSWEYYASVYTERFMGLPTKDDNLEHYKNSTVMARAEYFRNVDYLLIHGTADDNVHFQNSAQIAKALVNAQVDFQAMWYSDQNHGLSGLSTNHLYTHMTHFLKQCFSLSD

**Q.** Which results are given for `C#C[C@H]1CC[C@@H](C#N)N1C(=O)CNC1(C)CCN(c2cc(C(=O)O)ccn2)CC1`?
**A.** half-life [1]: 384 min; Vd [2]: 1.5 L/kg; Vd [3]: 8.5 L/kg; AUC [4]: 2800 ng·h/mL; clearance [5]: 15.2 mL/min/kg; half-life [6]: 282 min; Cmax [7]: 370 ng/mL; Tmax [8]: 4.7 h; bioavailability [9]: 11.2%; half-life [10]: 318 min; Cmax [11]: 300 ng/mL; Tmax [12]: 48 min; AUC [13]: 970 ng·h/mL; bioavailability [14]: 35.2%; concentration at 4 h [15]: 18 ng/mL; Activity (Canis familiaris [16]): Active; Activity (Salmonella typhi): inactive; Activity (Mus musculus): inactive; AUC(0-t) at 24 h [17]: 39000 ng·h/mL; AUC(0-t) at 24 h [18]: 36000 ng·h/mL; Activity (Rattus norvegicus [19]): Active; Activity (Canis familiaris [20]): Active; Activity (Rattus norvegicus [21]): Active; Ki (Dipeptidyl peptidase 8): > 30 µM; Ki (Dipeptidyl peptidase 9): > 30 µM; Ki (Dipeptidyl peptidase 2): > 30 µM; Ki (Prolyl endopeptidase): > 30 µM; Ki (Prolyl endopeptidase FAP): > 30 µM

Reference: ChEMBL document CHEMBL1137403, “Discovery of 2-[4-{{2-(2S,5R)-2-cyano-5-ethynyl-1-pyrrolidinyl]-2-oxoethyl]amino]- 4-methyl-1-piperidinyl]-4-pyridinecarboxylic acid (ABT-279): a very potent, selective, effective, and well-tolerated inhibitor of dipeptidyl peptidase-IV, useful for the treatment of diabetes” (J Med Chem, 2006)
